Experiments:
[1] = Plasma concentration in C57Bl/6J mouse at 10 mg/kg, po 22 hrs post last dose; assay type: ADME, organism-based; set-up: dose 10 mg/kg, route oral
How it was run: (§1)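 C57Bl/6J mice, 20 weeks old, kept on a high-fat/high-fructose diet (diet-induced obese), were dosed orally once daily for 4 weeks at 1, 3 or 10 mg/kg/day in methylcellulose-Tween 80 vehicle. Lean and obese vehicle-treated controls were included, with n = 9–10 per group. Food intake and body weight were followed. Plasma drug levels were taken at study end, about 22 h after the last dose.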

Mus musculus [2] = species on record: Mus musculus; assay: Toxicity in C57Bl/6J mouse assessed as HPA axis biomarker modification; assay type: organism-based; conditions: in vivo
Mus musculus [3] = assay: Toxicity in C57Bl/6J mouse assessed as effect on food intake at 1 to 10 mg/kg, po; assay type: organism-based; set-up: dose 1-10 mg/kg, route oral; conditions: in vivo; how it was run: as §1
Xenopus laevis = species on record: Xenopus laevis; assay: Toxicity in Xenopus laevis by teratogenicity assay; assay type: organism-based; conditions: in vivo
Liver microsomes = assay: Metabolic stability in human liver microsomes; assay type: ADME, Microsome
Mus musculus [4] = assay: Antidiabetic activity in diet induced obese C57Bl/6J mouse assessed as liver triglyceride level at 3 mg/kg, po qd administered for 4 weeks (reference value: 210.5 +/- 15.4 mg/g); assay type: functional
[5] = Plasma concentration in C57Bl/6J mouse at 3 mg/kg, po 22 hrs post last dose; assay type: ADME, organism-based; set-up: dose 3 mg/kg, route oral; how it was run: as §1
Mus musculus [6] = assay: Ex vivo inhibition of 11beta-HSD1 in C57Bl/6J mouse liver at 30 mg/kg, po after 16 hrs; assay type: functional
How it was run: (§2)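 Mice given a single oral dose as a suspension in Tween 80/0.6% methylcellulose (0.5/99.5, v/v) at 10 mL/kg. At 2 h or 16 h post-dose, animals were killed by cervical dislocation and 50 mg liver and 200 mg subcutaneous fat were taken for 11β-HSD1 activity. Reactions were stopped with HCl 1 N/methanol (1/1). 3H-cortisone and 3H-cortisol were quantified by HPLC with flow scintillation detection.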

Mus musculus [7] = assay: Inhibition of 11beta-HSD1 in mouse adipose tissue at 3 mg/kg, po after 24 hrs; assay type: functional
How it was run: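 Pharmacodynamic study in mice: single oral 3 mg/kg dose, with liver and fat 11β-HSD1 activity followed over 24 h post-dosing.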

[8] = Permeability across human Caco2 cells; assay type: ADME, cell-based; conditions: Caco-2, read-out: permeability
How it was run: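 Permeability was measured with the compound alone and in the presence of the P-gp inhibitor elacridar, and expressed in 10^-7 cm/s.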

[9] = Plasma clearance in rat at 3 mg/kg, iv and 10 mg/kg, po; assay type: ADME, organism-based
[10] = Cmax in rat plasma at 10 mg/kg, po; assay type: ADME, organism-based; set-up: dose 10 mg/kg, route oral
Mus musculus [11] = assay: Toxicity in C57Bl/6J mouse assessed as change in body weight at 1 to 10 mg/kg, po; assay type: organism-based; set-up: dose 1-10 mg/kg, route oral; conditions: in vivo; how it was run: as §1
Mus musculus [12] = assay: Antidiabetic activity in diet induced obese C57Bl/6J mouse assessed as plasma cholesterol level at 3 mg/kg, po qd administered for 4 weeks (reference value: 154.3 +/- 8.6 mg/dL); assay type: functional
Mus musculus [13] = assay: Ex vivo inhibition of 11beta-HSD1 in C57Bl/6J mouse subcutaneous fat at 30 mg/kg, po after 16 hrs; assay type: functional; how it was run: as §2
Mus musculus [14] = assay: Antidiabetic activity in diet induced obese C57Bl/6J mouse assessed as plasma insulin level at 3 mg/kg, po qd administered for 4 weeks (reference value: 3.6 +/- 0.2 ng/mL); assay type: functional
Mus musculus [15] = assay: Antidiabetic activity in po dosed C57Bl/6J mouse assessed as reduction in plasma insulin level administered for 4 weeks; assay type: functional, organism-based
Mus musculus [16] = assay: Ex vivo inhibition of 11beta-HSD1 in C57Bl/6J mouse subcutaneous fat at 3 mg/kg, po after 16 hrs; assay type: functional; how it was run: as §2
Mus musculus [17] = assay: Antidiabetic activity in diet induced obese C57Bl/6J mouse assessed as plasma glucose level at 10 mg/kg, po qd administered for 4 weeks (reference value: 297 +/- 15 mg/dL); assay type: functional
Mus musculus [18] = assay: Antidiabetic activity in diet induced obese C57Bl/6J mouse assessed as plasma cholesterol level at 1 mg/kg, po qd administered for 4 weeks (reference value: 154.3 +/- 8.6 mg/dL); assay type: functional
[19] = target: 11-beta-hydroxysteroid dehydrogenase 1 (Homo sapiens, UniProt P28845); assay: Inhibition of human recombinant 11beta-HSD1 by scintillation proximity assay
Chain of 11-beta-hydroxysteroid dehydrogenase 1 (P28845 whole entry): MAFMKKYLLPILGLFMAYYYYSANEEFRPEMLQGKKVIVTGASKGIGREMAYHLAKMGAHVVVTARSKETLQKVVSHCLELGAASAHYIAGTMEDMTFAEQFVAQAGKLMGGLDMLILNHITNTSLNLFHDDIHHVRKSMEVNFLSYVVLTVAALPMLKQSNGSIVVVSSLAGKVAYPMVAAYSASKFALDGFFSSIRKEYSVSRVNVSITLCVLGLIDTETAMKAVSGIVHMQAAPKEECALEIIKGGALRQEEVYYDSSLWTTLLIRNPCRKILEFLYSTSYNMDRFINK

With CC(C)(C)N1CCN(c2ccc(N3CCN(C(=O)N[C@H]4C5CC6CC4C[C@](C(N)=O)(C6)C5)c4ccccc43)nc2)CC1 the concentration at 22 h [1] was 2.6 nM, the Activity (Mus musculus [2]) was “Non-toxic” and the Activity (Mus musculus [3]) was “Non-toxic”. The Activity (Xenopus laevis) was “Non-toxic”, the Stability (Liver microsomes) was 2% and the Activity (Mus musculus [4]) was 142.8 mg/g. It also gave a concentration at 22 h [5] of 3.8 nM, an inhibition in vivo at 30 mg/kg (Mus musculus [6]) of 72% and an inhibition in vivo at 3 mg/kg (Mus musculus [7]) of 40%. For the same compound, the Papp [8] was 0.3 ×10⁻⁶ cm/s, the clearance [9] was 86.7 mL/min/kg and the Cmax [10] was 556 ng/mL. For the same compound, the Activity (Mus musculus [11]) was “Non-toxic”, the Activity (Mus musculus [12]) was 125.1 mg/dL and the inhibition in vivo at 30 mg/kg (Mus musculus [13]) was 60%. For the same compound, the Activity (Mus musculus [14]) was 2.3 ng/mL, the Activity (Mus musculus [15]) was “Dose-dependent effect” and the inhibition in vivo at 3 mg/kg (Mus musculus [16]) was > 50%. It also gave an Activity (Mus musculus [17]) of 224.6 mg/dL, an Activity (Mus musculus [18]) of 127.7 mg/dL and an IC50 [19] of 4 nM.

From ChEMBL document CHEMBL2380292, “Discovery of SAR184841, a potent and long-lasting inhibitor of 11β-hydroxysteroid dehydrogenase type 1, active in a physiopathological animal model of T2D” (Bioorg Med Chem Lett, 2013)
